A short description of series [1]: Inhibition of EV71 protease 3C using NMA-IEALFQGPPK(DNP)FR as substrate preincubated for 30 mins followed by substrate addition measured after 2 hrs by FRET analysis. Set-up: species or system Enterovirus A71.
The next series concerns Enterovirus A71. The series can be described thus: Antiviral activity against EV71 pseudotype virus infected in human Rhabdomyosarcoma cells assessed as reduction in viral replication after 24 hrs by Bright-Glo Luciferase Assay. The class given is functional, organism-based. Conditions: Enterovirus A. Put shortly:
(§1)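 EC50 (antiviral) or CC50 (cytotoxicity) values are averaged over three independent experiments, with error given as SEM (n=3).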

Series [2] in a line: Cytotoxicity against human Rhabdomyosarcoma cells after 24 hrs by WST-1 cell proliferation assay. It counts as cell-based. Put shortly: as §1
(In general: Tetrazolium dyes change colour on reduction, which living cells bring about.)

The nature of series [3]: Toxicity in iv dosed mouse measured for 24 hrs. It counts as organism-based. Conditions: in vivo. Put shortly: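 Acute toxicity study in mice dosed by intravenous injection; the read-out is LD50 in mg/kg.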
Series [4] in a line: Inhibition of EV71 protease 3C using Dabcyl-KTSAVLQSGFRKME-Edans as substrate by fluorescence analysis. More on the design: species or system Enterovirus A71.

Some results are limits rather than exact numbers.

We go through 15 compounds from ChEMBL document CHEMBL3739383, “Cyanohydrin as an Anchoring Group for Potent and Selective Inhibitors of Enterovirus 71 3C Protease” (J Med Chem, 2015).

With `O=C[C@H](C[C@@H]1CCCNC1=O)NC(=O)[C@H](Cc1ccccc1)NC(=O)/C=C/c1ccccc1`, half-maximal inhibition in series [1] (IC50) required 0.54 µM. For the same compound, in the series with Enterovirus A71, the EC50 was 0.26 µM. For the same compound, the CC50 at 24 h in series [2] was above 100 µM.

`N#CC(O)[C@H](C[C@@H]1CCCNC1=O)NC(=O)[C@H](Cc1ccccc1)NC(=O)/C=C/c1ccccc1` (some centres undefined) returned an IC50 in series [1] of 1.13 µM. Also, the EC50 in the series with Enterovirus A71 is 0.12 µM. This compound also registered a CC50 at 24 h in series [2] above 100 µM.

The compound `N#CC[C@H](C[C@@H]1CCCNC1=O)NC(=O)[C@H](Cc1ccccc1)NC(=O)/C=C/c1ccccc1` displayed an IC50 in series [1] above 10 µM. The EC50 in the series on Enterovirus A71 turned out to be 28.4 µM. The half-maximal cytotoxic concentration (CC50) at 24 h in series [2] is above 100 µM.

For `CCCNC(=O)C(=O)[C@H](C[C@@H]1CCCNC1=O)NC(=O)[C@H](Cc1ccccc1)NC(=O)/C=C/c1ccccc1`, half-maximal inhibition in series [1] (IC50) was put at 9.49 µM. In the series on Enterovirus A71, the EC50 is 4.59 µM. In addition, the CC50 at 24 h in series [2] is above 100 µM.

`N#CC(OC(=S)Oc1ccccc1)[C@H](C[C@@H]1CCCNC1=O)NC(=O)[C@H](Cc1ccccc1)NC(=O)/C=C/c1ccccc1` (some centres undefined) displayed an IC50 in series [1] of 1.05 µM. The EC50 with Enterovirus A71 was 0.15 µM. Besides, in series [2], the CC50 at 24 h is above 100 µM.

In series [1], `Cc1cc(C(=O)N[C@@H](Cc2ccc(F)cc2)C(=O)N[C@H](C=O)C[C@@H]2CCCNC2=O)no1` returned an IC50 of 0.1 µM. For the same compound, the EC50 in the series on Enterovirus A71 was 0.11 µM. In series [2], this compound displayed a CC50 at 24 h above 100 µM.

In the case of `N#C[C@H](C[C@@H]1CCCNC1=O)NC(=O)[C@H](Cc1ccccc1)NC(=O)/C=C/c1ccccc1`, the IC50 in series [1] is above 10 µM. Besides, the EC50 in the series on Enterovirus A71 is above 100 µM. The CC50 at 24 h in series [2] is above 100 µM.

In the case of `CC(=O)OC(C#N)[C@H](C[C@@H]1CCCNC1=O)NC(=O)[C@H](Cc1ccccc1)NC(=O)/C=C/c1ccccc1` (some centres undefined), it took 1.62 µM to reach half-maximal inhibition in series [1] (IC50). The EC50 in the series on Enterovirus A71 was 0.1 µM. In series [2], this compound gave a CC50 at 24 h above 100 µM.

In series [1], `Cc1cc(C(=O)N[C@@H](Cc2ccc(F)cc2)C(=O)N[C@@H](C[C@@H]2CCCNC2=O)[C@H](O)C#N)no1` yielded an IC50 of 0.31 µM. Further, in the series with Enterovirus A71, the EC50 was 0.045 µM. The CC50 at 24 h in series [2] was above 100 µM.

`CCCNC(=O)C(O)[C@H](C[C@@H]1CCCNC1=O)NC(=O)[C@H](Cc1ccccc1)NC(=O)/C=C/c1ccccc1` (some centres undefined) showed an IC50 in series [1] above 10 µM. For the same compound, the EC50 in the series on Enterovirus A71 was above 100 µM. The same compound showed a CC50 at 24 h in series [2] above 100 µM.

Turning to `Cc1cc(C(=O)N[C@@H](Cc2ccc(F)cc2)C(=O)N[C@@H](C[C@@H]2CCCNC2=O)[C@@H](O)C#N)no1`, half-maximal inhibition in series [1] (IC50) required 0.27 µM. In addition, in the series on Enterovirus A71, the EC50 was 0.048 µM. Further, the CC50 at 24 h in series [2] was above 100 µM. In addition, the LD50 at 24 h in series [3] amounted to 96.5 mg/kg.

Turning to `O=C(/C=C/c1ccccc1)N[C@@H](Cc1ccccc1)C(=O)N[C@H](CO)C[C@@H]1CCCNC1=O`, the IC50 in series [1] is above 10 µM. Moreover, the EC50 in the series with Enterovirus A71 is above 100 µM. This compound also registered a CC50 at 24 h in series [2] above 100 µM.

Take `Cc1cc(C(=O)N[C@@H](Cc2ccc(F)cc2)C(=O)N[C@@H](C[C@@H]2CCCNC2=O)C(O)C#N)no1` (some centres undefined): the IC50 in series [1] is 0.28 µM. The EC50 in the series on Enterovirus A71 turned out to be 0.056 µM. This compound returned a CC50 at 24 h in series [2] above 100 µM.

Regarding `O=C[C@H](C[C@@H]1CCNC1=O)NC(=O)[C@H](Cc1ccccc1)NC(=O)/C=C/c1ccccc1`, the IC50 in series [1] was 3.81 µM. In addition, the EC50 with Enterovirus A71 is 3.07 µM. In series [2], this compound returned a CC50 at 24 h above 100 µM.

Consider `CCOC(=O)/C=C/[C@H](C[C@@H]1CCNC1=O)NC(=O)[C@@H](CC(=O)[C@@H](NC(=O)c1cc(C)on1)C(C)C)Cc1ccc(F)cc1` [RUPINTRIVIR], for which, in series [4], the IC50 came out at 2.3 µM.

One may read the IC50 as the concentration at which inhibition is half-maximal. The EC50 is the concentration at which the effect is half-maximal. The CC50 is the concentration that lowers cell viability or growth by half. Read a low CC50 as harm at low concentration. What is called LD50 is the dose at which mortality reaches 50%. Low readings indicate a more toxic substance, high ones a less toxic substance.
